The source made the active and inactive calls. The calls are words filed in the database; no cut-off is given here.
What was measured:
Anamorsin (Homo sapiens) [1] = target: Anamorsin (Homo sapiens) (UniProt Q6FI81); assay: Inhibition of CIAPIN1 in human KMS11 cells assessed as […] depletion of stable CIAPIN1 levels at 1 to 10 uM incubated for 6 hrs by immunoblot analysis; format: cell-based
[2] = target: Ubiquitin carboxyl-terminal hydrolase isozyme L1 (Homo sapiens) (UniProt P09936); assay: Inhibition of human recombinant UCHL1 assessed as reduction in cleavage of luminescent substrate Ub-AML at 100 uM
Procedure, shortened: (§1)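 Purified recombinant DUBs assayed with Ub-AML as luminescent substrate, using the Glo reagent protocol and read on a microplate luminometer.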

HeLa [3] = assay: Inhibition of deubiquitinase in human HeLa cell extracts assessed as decrease in global DUB activity at 10 uM using luminescent substrate Ub-AML; format: cell-free
Procedure, shortened: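 HeLa crude extracts used as the DUB source, prepared as for the ABP assays. Global DUB activity read by luminescence with Ub-AML substrate, using the Glo reagent protocol.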

HeLa [4] = assay: Cytotoxicity in human HeLa cells assessed as reduction in cell viability incubated for 72 hrs Cell-titer Glo reagent based assay; format: functional
Procedure, shortened: (§2)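 Tumor lines grown at 37 °C, 5% CO2 with 10% FBS (DMEM for HeLa and SiHa; RPMI for HCT116) and exposed to compound for 72 h. Viability read by CellTiter Glo luminescence; IC50 derived from n=6.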

[5] = target: Ubiquitin carboxyl-terminal hydrolase BAP1 (Homo sapiens) (UniProt Q92560); assay: Inhibition of His6-tagged recombinant human BAP1 assessed as reduction in cleavage of luminescent substrate Ub-AML at 100 uM; procedure, shortened: as §1
[6] = target: Ubiquitin thioesterase OTUB1 (Homo sapiens) (UniProt Q96FW1); assay: Inhibition of recombinant human His6-Otubain-1 assessed as reduction in cleavage of luminescent substrate Ub-AML at 100 uM; procedure, shortened: as §1
[7] = target: T1, Ubiquitin carboxyl-terminal hydrolase isozyme L5 (Homo sapiens) (UniProt Q9Y5K5); assay: Inhibition of UCH-37 in human HeLa crude cell extracts assessed as induction of formation of high molecular weight complexes with […] at 10 uM incubated for 2 hrs in presence of glutathione by immunoblot analysis; format: cell-free
T1 sequence (whole entry): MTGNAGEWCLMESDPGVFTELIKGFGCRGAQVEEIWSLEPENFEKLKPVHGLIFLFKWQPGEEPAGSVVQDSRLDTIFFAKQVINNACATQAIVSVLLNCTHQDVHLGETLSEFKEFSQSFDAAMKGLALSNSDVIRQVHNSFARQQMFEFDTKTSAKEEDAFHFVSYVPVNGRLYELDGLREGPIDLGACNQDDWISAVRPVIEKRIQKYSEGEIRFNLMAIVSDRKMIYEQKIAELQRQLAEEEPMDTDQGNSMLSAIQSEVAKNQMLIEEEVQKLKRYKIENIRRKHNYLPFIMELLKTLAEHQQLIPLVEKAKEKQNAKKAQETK

HeLa [8] = assay: Inhibition of deubiquitinase in human HeLa cell extracts assessed as induction of accumulation of high molecular weight mTOR proteins at 10 uM incubated for 2 hrs by immunoblot analysis; format: cell-free
[9] = target: Ubiquitin carboxyl-terminal hydrolase 5 (Homo sapiens) (UniProt P45974); assay: Inhibition of human recombinant isopeptidase T assessed as reduction in cleavage of luminescent substrate Ub-AML at 100 uM; procedure, shortened: as §1
[10] = target: Ubiquitin carboxyl-terminal hydrolase 7 (Homo sapiens) (UniProt Q93009); assay: Inhibition of N-terminal His6-tagged full length recombinant human USP7 assessed as reduction in cleavage of luminescent substrate Ub-AML at 100 uM; procedure, shortened: as §1
Anamorsin (Homo sapiens) [11] = target: Anamorsin (Homo sapiens) (UniProt Q6FI81); assay: Inhibition of CIAPIN1 in human KMS11 cells assessed as induction of high molecular weight complex formation at 1 to 10 uM incubated for 6 hrs by immunoblot analysis; format: cell-based
[12] = target: T1, Ubiquitin carboxyl-terminal hydrolase isozyme L5 (Homo sapiens); assay: Inhibition of UCH-37 in human HeLa crude cell extracts assessed as induction of formation of high molecular weight complexes with […] at 10 uM incubated for 2 hrs in presence of dithiothreitol by immunoblot analysis; format: cell-free
[13] = target: Ubiquitin carboxyl-terminal hydrolase isozyme L3 (Homo sapiens) (UniProt P15374); assay: Inhibition of human recombinant UCHL3 assessed as reduction in cleavage of luminescent substrate Ub-AML at 100 uM; procedure, shortened: as §1
SiHa = assay: Cytotoxicity in human SiHa cells assessed as reduction in cell viability incubated for 72 hrs Cell-titer Glo reagent based assay; format: functional; procedure, shortened: as §2
HCT-116 = assay: Cytotoxicity in human HCT116 cells assessed as reduction in cell viability incubated for 72 hrs Cell-titer Glo reagent based assay; format: functional; procedure, shortened: as §2
[14] = target: Ubiquitin carboxyl-terminal hydrolase 8 (Homo sapiens) (UniProt P40818); assay: Inhibition of N-terminal His6-tagged full length recombinant human USP8 assessed as reduction in cleavage of luminescent substrate Ub-AML at 100 uM; procedure, shortened: as §1
HUVEC = assay: Cytotoxicity in human HUVEC cells assessed as reduction in cell viability incubated for 72 hrs Cell-titer Glo reagent based assay
Procedure, shortened: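 Endothelial HUVECs (EGM-2, 10% FBS) exposed to compound for 72 h, n=6. Viability read as CellTiter Glo luminescence and IC50 derived.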

HeLa [15] = assay: Inhibition of deubiquitinase in human HeLa cell extracts assessed as induction of accumulation of high molecular weight ubiquitylated proteins at 10 uM incubated for 2 hrs by immunoblot analysis; format: cell-free
[16] = target: Ubiquitin carboxyl-terminal hydrolase 2 (Homo sapiens) (UniProt O75604); assay: Inhibition of N-terminal His6-tagged […] recombinant human USP2 catalytic domain assessed as reduction in cleavage of luminescent substrate Ub-AML at 100 uM; procedure, shortened: as §1
[17] = target: T1, Ubiquitin carboxyl-terminal hydrolase isozyme L5 (Homo sapiens); assay: Inhibition of UCH-37 in intact human HeLa cells assessed as induction of formation of high molecular weight complexes with USP14 at 10 uM incubated for 2 hrs by immunoblot analysis; format: cell-based
Procedure, shortened: (§3)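 Intact HeLa cells (DMEM, 10% FBS, about 80% confluent) treated 2 h with vehicle or 10 μM compound, with or without 10 mM DTT or 10 mM GSH. Cells washed in cold PBS and lysed in RIPA with protease and phosphatase inhibitors. High-MW species detected by SDS-PAGE immunoblot; shorter exposures served as loading control.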

KMS-11 = assay: Cytotoxicity in human KMS11 cells assessed as reduction in cell viability at 1 to 10 uM incubated for 16 hrs in presence of GSH by Alamar blue assay; format: functional, cell-based
Procedure, shortened: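 KMS11 seeded at 80,000/well, treated with 1 or 10 µM compound with or without 1 mM GSH for 16 h, 6 biological replicates. Alamar blue fluorescence read at 560/590 nm, normalised to DMSO control.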

[18] = target: Ubiquitin carboxyl-terminal hydrolase 14 (Homo sapiens) (UniProt P54578); assay: Inhibition of USP14 in intact human HeLa cells assessed as induction of formation of high molecular weight complexes with USP14 at 10 uM in presence of dithiothreitol incubated for 2 hrs by immunoblot analysis; format: cell-based; procedure, shortened: as §3
[19] = target: Ubiquitin carboxyl-terminal hydrolase 14 (Homo sapiens) (UniProt P54578); assay: Inhibition of USP14 in human HeLa crude cell extracts assessed as induction of formation of high molecular weight complexes with USP14 at 10 uM incubated for 2 hrs in presence of dithiothreitol by immunoblot analysis; format: cell-free
HeLa [20] = assay: Inhibition of deubiquitinase in human HeLa cell extracts assessed as induction of accumulation of high molecular weight ubiquitylated proteins at 10 uM incubated for 2 hrs in presence of DTT by immunoblot analysis; format: cell-free

Sequence of Anamorsin (Homo sapiens) (Q6FI81 whole entry): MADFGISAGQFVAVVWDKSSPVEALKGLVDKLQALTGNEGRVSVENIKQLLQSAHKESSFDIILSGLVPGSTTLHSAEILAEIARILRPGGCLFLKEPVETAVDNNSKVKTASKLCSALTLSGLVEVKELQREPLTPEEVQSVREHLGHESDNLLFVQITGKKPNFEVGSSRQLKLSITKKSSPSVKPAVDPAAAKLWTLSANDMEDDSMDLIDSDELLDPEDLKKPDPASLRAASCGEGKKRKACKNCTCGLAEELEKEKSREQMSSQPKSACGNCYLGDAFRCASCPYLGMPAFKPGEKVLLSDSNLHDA
Sequence of Ubiquitin carboxyl-terminal hydrolase 14 (Homo sapiens) (P54578 whole entry): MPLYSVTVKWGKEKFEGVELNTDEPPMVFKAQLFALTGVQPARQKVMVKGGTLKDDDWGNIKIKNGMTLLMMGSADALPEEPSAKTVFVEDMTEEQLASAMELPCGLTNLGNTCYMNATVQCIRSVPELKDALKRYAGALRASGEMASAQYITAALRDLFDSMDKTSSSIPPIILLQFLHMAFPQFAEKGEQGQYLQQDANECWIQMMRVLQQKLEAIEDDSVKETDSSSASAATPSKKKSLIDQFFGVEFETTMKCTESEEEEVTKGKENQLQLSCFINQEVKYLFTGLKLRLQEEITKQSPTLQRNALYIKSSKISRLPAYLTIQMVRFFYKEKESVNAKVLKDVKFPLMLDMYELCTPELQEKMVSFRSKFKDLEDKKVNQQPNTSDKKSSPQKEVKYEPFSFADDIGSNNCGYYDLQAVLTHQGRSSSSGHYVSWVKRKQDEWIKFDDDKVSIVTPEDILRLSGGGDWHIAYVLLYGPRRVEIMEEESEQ
Sequence of Ubiquitin carboxyl-terminal hydrolase 5 (Homo sapiens) (P45974 whole entry): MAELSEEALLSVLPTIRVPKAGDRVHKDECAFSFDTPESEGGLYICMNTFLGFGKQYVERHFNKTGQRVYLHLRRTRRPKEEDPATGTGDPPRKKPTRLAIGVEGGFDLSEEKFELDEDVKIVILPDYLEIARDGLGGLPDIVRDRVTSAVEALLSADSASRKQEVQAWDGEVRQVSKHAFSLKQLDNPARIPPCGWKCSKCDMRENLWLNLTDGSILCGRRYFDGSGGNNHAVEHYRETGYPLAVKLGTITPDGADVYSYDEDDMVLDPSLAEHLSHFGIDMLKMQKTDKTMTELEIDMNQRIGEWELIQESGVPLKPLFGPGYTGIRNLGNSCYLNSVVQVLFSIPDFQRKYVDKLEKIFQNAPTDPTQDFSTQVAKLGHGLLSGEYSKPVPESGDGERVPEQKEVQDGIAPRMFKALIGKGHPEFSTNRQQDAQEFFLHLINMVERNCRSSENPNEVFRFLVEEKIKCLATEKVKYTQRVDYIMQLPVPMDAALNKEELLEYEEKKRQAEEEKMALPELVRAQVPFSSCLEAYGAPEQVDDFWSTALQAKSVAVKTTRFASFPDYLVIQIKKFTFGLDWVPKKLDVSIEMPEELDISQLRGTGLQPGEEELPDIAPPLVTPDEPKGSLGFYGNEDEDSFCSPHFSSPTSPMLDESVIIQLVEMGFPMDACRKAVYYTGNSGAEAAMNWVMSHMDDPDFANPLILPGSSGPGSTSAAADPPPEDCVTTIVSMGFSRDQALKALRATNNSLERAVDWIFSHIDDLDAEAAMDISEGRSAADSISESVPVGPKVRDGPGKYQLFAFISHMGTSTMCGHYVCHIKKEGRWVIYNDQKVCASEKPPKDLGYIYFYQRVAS
Sequence of Ubiquitin thioesterase OTUB1 (Homo sapiens) (Q96FW1 whole entry): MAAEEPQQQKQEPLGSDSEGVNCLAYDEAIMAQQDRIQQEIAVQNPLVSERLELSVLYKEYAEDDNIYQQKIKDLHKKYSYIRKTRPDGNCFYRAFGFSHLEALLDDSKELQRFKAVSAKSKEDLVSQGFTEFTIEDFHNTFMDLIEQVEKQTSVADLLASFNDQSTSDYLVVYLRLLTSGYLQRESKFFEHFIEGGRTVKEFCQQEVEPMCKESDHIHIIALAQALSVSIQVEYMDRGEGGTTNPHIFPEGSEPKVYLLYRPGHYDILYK
Sequence of Ubiquitin carboxyl-terminal hydrolase 7 (Homo sapiens) (Q93009 whole entry, looked up): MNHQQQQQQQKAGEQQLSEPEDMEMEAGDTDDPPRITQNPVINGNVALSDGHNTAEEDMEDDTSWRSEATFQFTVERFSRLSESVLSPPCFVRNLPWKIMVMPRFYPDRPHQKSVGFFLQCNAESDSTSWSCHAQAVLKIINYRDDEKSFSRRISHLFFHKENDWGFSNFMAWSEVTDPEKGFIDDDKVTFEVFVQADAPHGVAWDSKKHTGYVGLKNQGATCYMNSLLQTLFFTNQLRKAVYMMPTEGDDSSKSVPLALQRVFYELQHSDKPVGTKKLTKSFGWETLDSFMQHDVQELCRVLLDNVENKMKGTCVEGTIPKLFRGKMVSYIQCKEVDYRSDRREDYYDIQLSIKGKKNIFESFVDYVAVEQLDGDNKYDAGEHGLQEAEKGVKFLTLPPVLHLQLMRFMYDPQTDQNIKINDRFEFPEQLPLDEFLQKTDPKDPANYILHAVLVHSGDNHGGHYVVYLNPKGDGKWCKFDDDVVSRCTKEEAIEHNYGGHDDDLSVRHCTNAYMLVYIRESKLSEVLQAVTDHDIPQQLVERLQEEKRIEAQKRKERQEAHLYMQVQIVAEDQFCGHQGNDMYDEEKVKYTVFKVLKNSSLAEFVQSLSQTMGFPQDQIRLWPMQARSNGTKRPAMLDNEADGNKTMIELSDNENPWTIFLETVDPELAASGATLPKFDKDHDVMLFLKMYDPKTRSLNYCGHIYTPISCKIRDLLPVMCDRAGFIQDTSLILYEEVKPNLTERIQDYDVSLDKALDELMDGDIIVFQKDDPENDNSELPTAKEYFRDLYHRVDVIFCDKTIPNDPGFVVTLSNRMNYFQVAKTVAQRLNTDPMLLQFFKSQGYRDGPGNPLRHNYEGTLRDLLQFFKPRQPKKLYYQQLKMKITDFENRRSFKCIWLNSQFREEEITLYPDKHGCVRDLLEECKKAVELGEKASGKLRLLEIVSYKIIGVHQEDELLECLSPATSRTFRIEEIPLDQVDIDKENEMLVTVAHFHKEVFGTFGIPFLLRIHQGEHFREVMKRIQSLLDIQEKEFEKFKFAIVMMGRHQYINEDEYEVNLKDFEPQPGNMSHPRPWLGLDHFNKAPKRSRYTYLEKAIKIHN
Sequence of Ubiquitin carboxyl-terminal hydrolase isozyme L3 (Homo sapiens) (P15374 whole entry): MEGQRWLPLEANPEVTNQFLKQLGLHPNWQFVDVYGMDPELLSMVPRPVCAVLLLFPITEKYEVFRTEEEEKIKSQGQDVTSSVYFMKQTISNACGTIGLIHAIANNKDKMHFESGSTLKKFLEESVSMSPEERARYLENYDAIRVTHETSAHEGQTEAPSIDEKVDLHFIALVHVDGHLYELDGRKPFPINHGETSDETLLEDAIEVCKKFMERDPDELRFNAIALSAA
Sequence of Ubiquitin carboxyl-terminal hydrolase 8 (Homo sapiens) (P40818 whole entry): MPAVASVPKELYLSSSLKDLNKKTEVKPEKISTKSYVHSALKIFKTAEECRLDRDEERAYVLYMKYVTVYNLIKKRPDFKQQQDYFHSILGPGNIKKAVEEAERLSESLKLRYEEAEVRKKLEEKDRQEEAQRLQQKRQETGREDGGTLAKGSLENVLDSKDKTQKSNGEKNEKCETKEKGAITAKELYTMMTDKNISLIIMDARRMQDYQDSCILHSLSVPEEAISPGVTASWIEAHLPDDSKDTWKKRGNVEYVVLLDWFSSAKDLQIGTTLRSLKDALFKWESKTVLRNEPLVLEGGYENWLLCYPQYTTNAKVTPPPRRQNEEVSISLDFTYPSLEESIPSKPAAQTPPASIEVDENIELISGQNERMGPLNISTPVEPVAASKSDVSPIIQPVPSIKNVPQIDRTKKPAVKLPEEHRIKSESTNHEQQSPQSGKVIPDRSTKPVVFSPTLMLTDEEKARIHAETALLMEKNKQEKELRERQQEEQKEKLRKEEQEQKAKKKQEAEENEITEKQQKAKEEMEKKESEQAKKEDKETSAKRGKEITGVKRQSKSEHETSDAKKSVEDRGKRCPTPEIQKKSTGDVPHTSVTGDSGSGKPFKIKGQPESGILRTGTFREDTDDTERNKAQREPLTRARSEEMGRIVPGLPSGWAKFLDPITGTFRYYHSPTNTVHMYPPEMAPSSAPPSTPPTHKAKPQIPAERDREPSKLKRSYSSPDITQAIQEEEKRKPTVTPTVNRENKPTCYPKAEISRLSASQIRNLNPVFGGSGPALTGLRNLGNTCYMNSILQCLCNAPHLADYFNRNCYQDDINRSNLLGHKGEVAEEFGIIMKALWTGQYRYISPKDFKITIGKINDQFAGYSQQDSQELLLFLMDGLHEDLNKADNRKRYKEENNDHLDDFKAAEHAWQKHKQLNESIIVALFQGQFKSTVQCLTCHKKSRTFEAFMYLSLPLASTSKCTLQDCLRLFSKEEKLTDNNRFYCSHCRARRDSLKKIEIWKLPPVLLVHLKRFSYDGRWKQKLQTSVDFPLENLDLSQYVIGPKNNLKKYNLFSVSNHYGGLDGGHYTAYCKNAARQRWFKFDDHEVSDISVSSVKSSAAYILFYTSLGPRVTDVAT
Sequence of Ubiquitin carboxyl-terminal hydrolase 2 (Homo sapiens) (O75604 whole entry, the tested form may be a part): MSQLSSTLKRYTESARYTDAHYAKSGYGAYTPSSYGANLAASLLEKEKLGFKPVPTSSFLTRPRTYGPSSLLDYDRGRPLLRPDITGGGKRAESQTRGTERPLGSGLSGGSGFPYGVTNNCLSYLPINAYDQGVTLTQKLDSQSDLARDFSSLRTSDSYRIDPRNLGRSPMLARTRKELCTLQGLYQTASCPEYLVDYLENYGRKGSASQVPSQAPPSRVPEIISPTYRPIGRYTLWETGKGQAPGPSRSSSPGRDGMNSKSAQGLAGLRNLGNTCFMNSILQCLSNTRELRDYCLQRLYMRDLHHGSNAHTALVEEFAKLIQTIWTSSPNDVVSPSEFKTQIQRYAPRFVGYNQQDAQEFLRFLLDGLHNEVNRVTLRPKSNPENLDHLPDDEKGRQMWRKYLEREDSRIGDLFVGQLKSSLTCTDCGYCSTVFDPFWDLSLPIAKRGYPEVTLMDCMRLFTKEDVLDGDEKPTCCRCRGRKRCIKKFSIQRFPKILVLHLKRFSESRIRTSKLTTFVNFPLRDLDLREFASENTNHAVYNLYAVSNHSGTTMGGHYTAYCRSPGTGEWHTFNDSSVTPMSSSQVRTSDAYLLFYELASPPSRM

Question: Which inhibition (Anamorsin (Homo sapiens) [1]) does the source give for `C=CC(=O)N1C/C(=C\c2ccc([N+](=O)[O-])cc2)C(=O)/C(=C/c2ccc([N+](=O)[O-])cc2)C1` here?
Answer: Active

Question: What about the inhibition [2] of the same molecule?
Answer: Active

Question: And the inhibition (HeLa [3])?
Answer: Active

Question: What about the Activity (HeLa [4]) of the same molecule?
Answer: Active

Question: What about the inhibition [5] of the same molecule?
Answer: Active

Question: And the inhibition [6]?
Answer: Active

Question: And the inhibition [7]?
Answer: inactive

Question: What about the inhibition (HeLa [8]) of the same molecule?
Answer: Active

Question: What about the inhibition [9] of the same molecule?
Answer: Active

Question: What about the inhibition [10] of the same molecule?
Answer: Active

Question: And the inhibition (Anamorsin (Homo sapiens) [11])?
Answer: Active

Question: And the inhibition [12]?
Answer: inactive

Question: What about the inhibition [13] of the same molecule?
Answer: Active

Question: What about the Activity (SiHa) of the same molecule?
Answer: Active

Question: What about the Activity (HCT-116) of the same molecule?
Answer: Active

Question: And the inhibition [14]?
Answer: Active

Question: What about the Activity (HUVEC) of the same molecule?
Answer: Toxic

Question: What about the inhibition (HeLa [15]) of the same molecule?
Answer: Active

Question: And the inhibition [16]?
Answer: Active

Question: What about the inhibition [17] of the same molecule?
Answer: Active

Question: What about the Activity (KMS-11) of the same molecule?
Answer: inactive

Question: What about the inhibition [18] of the same molecule?
Answer: inactive

Question: And the inhibition [19]?
Answer: inactive

Question: And the inhibition (HeLa [20])?
Answer: inactive

— ChEMBL document CHEMBL4354861, “Re-Evaluating the Mechanism of Action of α,β-Unsaturated Carbonyl DUB Inhibitors b-AP15 and VLX1570: A Paradigmatic Example of Unspecific Protein Cross-linking with Michael Acceptor Motif-Containing Drugs” (J Med Chem, 2020)
